Results published in ChEMBL document CHEMBL5247575 (J Med Chem, 2018).
Values after ≈ are worked out from the molar mass of the structure shown.

Tested on: Acinetobacter baumannii
Test: Synergistic antibacterial activity against Acinetobacter baumannii PR448 producing OXA-23 assessed as cefepime MIC at 4 ug/ml by broth microdilution method
Format: functional
Details: dose 4 µg/ml

| Compound | MIC [µg/mL] |
| --- | --- |
| O=C(NNC(=O)[C@@H]1CC[C@@H]2CN1C(=O)N2OS(=O)(=O)O)[C@@H]1CCNC1 | 4 |

Tested on: Klebsiella pneumoniae
Test: Synergistic antibacterial activity against Klebsiella pneumoniae NY BS producing OXA-232 assessed as meropenem MIC at 4 ug/ml by broth microdilution method
Format: functional
Details: dose 4 µg/ml

| Compound | MIC [µg/mL] |
| --- | --- |
| O=C(NNC(=O)[C@@H]1CC[C@@H]2CN1C(=O)N2OS(=O)(=O)O)[C@@H]1CCNC1 | ≤ 0.12 |

Tested on: Klebsiella pneumoniae
Test: Synergistic antibacterial activity against Klebsiella pneumoniae jefferson 1775 producing OXA-48 assessed as meropenem MIC at 8 ug/ml by broth microdilution method
Format: functional
Details: dose 8 µg/ml

| Compound | MIC [µg/mL] |
| --- | --- |
| O=C(NNC(=O)[C@@H]1CC[C@@H]2CN1C(=O)N2OS(=O)(=O)O)[C@@H]1CCNC1 | ≤ 0.12 |

Tested on: Escherichia coli
Test: Synergistic antibacterial activity against Escherichia coli DH10B assessed as meropenem MIC at 4 ug/ml by broth microdilution method
Format: functional
Details: dose 4 µg/ml

| Compound | MIC [µg/mL] |
| --- | --- |
| O=C(NNC(=O)[C@@H]1CC[C@@H]2CN1C(=O)N2OS(=O)(=O)O)[C@@H]1CCNC1 | ≤ 0.12 |

Tested on: Klebsiella pneumoniae
Test: Synergistic antibacterial activity against Klebsiella pneumoniae 729/1679 producing KPC-3 assessed as meropenem MIC at 4 ug/ml by broth microdilution method
Format: functional
Details: dose 4 µg/ml
In short: (§1)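 Broth microdilution per CLSI guidelines, using custom frozen panels. […] Each partner drug was also tested alone. MICs were run in triplicate and the modal value is reported.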

| Compound | MIC [µg/mL] |
| --- | --- |
| O=C(NNC(=O)[C@@H]1CC[C@@H]2CN1C(=O)N2OS(=O)(=O)O)[C@@H]1CCNC1 | 0.25 |

Tested on: Klebsiella pneumoniae
Test: Synergistic antibacterial activity against Klebsiella pneumoniae 1084/1957 producing KPC-3 assessed as cefepime MIC at 8 ug/ml by broth microdilution method
Format: functional
Details: dose 8 µg/ml
In short: as §1

| Compound | MIC [µg/mL] |
| --- | --- |
| O=C(NNC(=O)[C@@H]1CC[C@@H]2CN1C(=O)N2OS(=O)(=O)O)[C@@H]1CCNC1 | ≤ 0.12 |

Tested on: Acinetobacter baumannii
Test: Synergistic antibacterial activity against Acinetobacter baumannii PR359 producing OXA-23 assessed as cefepime MIC at 8 ug/ml by broth microdilution method
Format: functional
Details: dose 8 µg/ml

| Compound | MIC [µg/mL] |
| --- | --- |
| O=C(NNC(=O)[C@@H]1CC[C@@H]2CN1C(=O)N2OS(=O)(=O)O)[C@@H]1CCNC1 | 16 |

Tested on: Acinetobacter baumannii
Test: Synergistic antibacterial activity against Acinetobacter baumannii PR474 producing OXA-23/24/40 assessed as meropenem MIC at 4 ug/ml by broth microdilution method
Format: functional
Details: dose 4 µg/ml

| Compound | MIC [µg/mL] |
| --- | --- |
| O=C(NNC(=O)[C@@H]1CC[C@@H]2CN1C(=O)N2OS(=O)(=O)O)[C@@H]1CCNC1 | > 16 |

Tested on: Acinetobacter baumannii
Test: Synergistic antibacterial activity against Acinetobacter baumannii PR440 producing OXA-23/24/40 assessed as meropenem MIC at 8 ug/ml by broth microdilution method
Format: functional
Details: dose 8 µg/ml

| Compound | MIC [µg/mL] |
| --- | --- |
| O=C(NNC(=O)[C@@H]1CC[C@@H]2CN1C(=O)N2OS(=O)(=O)O)[C@@H]1CCNC1 | > 16 |

Tested on: Pseudomonas aeruginosa
Test: Synergistic antibacterial activity against Pseudomonas aeruginosa CL232 assessed as cefepime MIC at 4 ug/ml by broth microdilution method
Format: functional
Details: dose 4 µg/ml

| Compound | MIC [µg/mL] |
| --- | --- |
| O=C(NNC(=O)[C@@H]1CC[C@@H]2CN1C(=O)N2OS(=O)(=O)O)[C@@H]1CCNC1 | 8 |

Tested on: Acinetobacter baumannii
Test: Synergistic antibacterial activity against Acinetobacter baumannii PR363 producing OXA-23 assessed as cefepime MIC at 8 ug/ml by broth microdilution method
Format: functional
Details: dose 8 µg/ml

| Compound | MIC [µg/mL] |
| --- | --- |
| O=C(NNC(=O)[C@@H]1CC[C@@H]2CN1C(=O)N2OS(=O)(=O)O)[C@@H]1CCNC1 | 8 |

Tested on: Acinetobacter baumannii
Test: Synergistic antibacterial activity against Acinetobacter baumannii PR359 producing OXA-23 assessed as meropenem MIC at 4 ug/ml by broth microdilution method
Format: functional
Details: dose 4 µg/ml

| Compound | MIC [µg/mL] |
| --- | --- |
| O=C(NNC(=O)[C@@H]1CC[C@@H]2CN1C(=O)N2OS(=O)(=O)O)[C@@H]1CCNC1 | > 16 |

Tested on: Pseudomonas aeruginosa
Test: Synergistic antibacterial activity against Pseudomonas aeruginosa 776 assessed as meropenem MIC at 8 ug/ml by broth microdilution method
Format: functional
Details: dose 8 µg/ml

| Compound | MIC [µg/mL] |
| --- | --- |
| O=C(NNC(=O)[C@@H]1CC[C@@H]2CN1C(=O)N2OS(=O)(=O)O)[C@@H]1CCNC1 | 16 |

Tested on: Pseudomonas aeruginosa
Test: Antibacterial activity against Pseudomonas aeruginosa 839 by broth microdilution method
Format: functional
Details: not given

| Compound | MIC [µg/mL] |
| --- | --- |
| O=C(NNC(=O)[C@@H]1CC[C@@H]2CN1C(=O)N2OS(=O)(=O)O)[C@@H]1CCNC1 | 4 (≈ 10.6 µM) |

Tested on: Bacteria
Test: Inhibition of bacteria ADC-7 assessed as second order rate constant K2/K using nitrocefin as substrate
Details: not given

| Compound | K |
| --- | --- |
| O=C(NNC(=O)[C@@H]1CC[C@@H]2CN1C(=O)N2OS(=O)(=O)O)[C@@H]1CCNC1 | 3.2 10^4/M/s |

Tested on: Escherichia coli
Test: Synergistic antibacterial activity against Escherichia coli DH10B transfected with pBC SK (-) OXA-48 assessed as cefepime MIC at 8 ug/ml by broth microdilution method
Format: functional
Details: dose 8 µg/ml
In short: as §1

| Compound | MIC [µg/mL] |
| --- | --- |
| O=C(NNC(=O)[C@@H]1CC[C@@H]2CN1C(=O)N2OS(=O)(=O)O)[C@@H]1CCNC1 | ≤ 0.12 |

Tested on: Acinetobacter baumannii
Test: Synergistic antibacterial activity against ADC deleted Acinetobacter baumannii transfected with pWH1266 producing OXA-24/40 assessed as cefepime MIC at 4 ug/ml by broth microdilution method
Format: functional
Details: dose 4 µg/ml

| Compound | MIC [µg/mL] |
| --- | --- |
| O=C(NNC(=O)[C@@H]1CC[C@@H]2CN1C(=O)N2OS(=O)(=O)O)[C@@H]1CCNC1 | 16 |

Tested on: Klebsiella pneumoniae
Test: Synergistic antibacterial activity against Klebsiella pneumoniae NY BS producing OXA-232 assessed as cefepime MIC at 4 ug/ml by broth microdilution method
Format: functional
Details: dose 4 µg/ml

| Compound | MIC [µg/mL] |
| --- | --- |
| O=C(NNC(=O)[C@@H]1CC[C@@H]2CN1C(=O)N2OS(=O)(=O)O)[C@@H]1CCNC1 | ≤ 0.12 |

Tested on: Klebsiella pneumoniae
Test: Synergistic antibacterial activity against Klebsiella pneumoniae 1315/2198 producing KPC-3 assessed as cefepime MIC at 4 ug/ml by broth microdilution method
Format: functional
Details: dose 4 µg/ml
In short: as §1

| Compound | MIC [µg/mL] |
| --- | --- |
| O=C(NNC(=O)[C@@H]1CC[C@@H]2CN1C(=O)N2OS(=O)(=O)O)[C@@H]1CCNC1 | ≤ 0.12 |
